# High-throughput results: PubChem, several laboratories
# JMJD2C inh = inhibitors of GASC-1 histone demethylase, primary screen, biochemical, fluorescence, DELFIA europium | Lysine-specific demethylase 4C (Homo sapiens), Q9H3R0 | GST-JMJD2C(1-420) H3K9me3 demethylation | inhibition, % at 2.35 µM | hit rate 0.069% among 330,000;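 active means more than half of a compound's replicate wells show inhibition beyond 50%, single wells judged on their own value; inconclusive means some, but no more than half, of replicates pass 50% inhibition; inactive means no replicate passes 50% inhibition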;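 further: signal counts dimethyl H3K9 product captured on neutravidin plate; 0% = median of DMSO wells and 100% = 0.3 times that DMSO median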
# Target sequence (Q9H3R0 1-420 limits assumed): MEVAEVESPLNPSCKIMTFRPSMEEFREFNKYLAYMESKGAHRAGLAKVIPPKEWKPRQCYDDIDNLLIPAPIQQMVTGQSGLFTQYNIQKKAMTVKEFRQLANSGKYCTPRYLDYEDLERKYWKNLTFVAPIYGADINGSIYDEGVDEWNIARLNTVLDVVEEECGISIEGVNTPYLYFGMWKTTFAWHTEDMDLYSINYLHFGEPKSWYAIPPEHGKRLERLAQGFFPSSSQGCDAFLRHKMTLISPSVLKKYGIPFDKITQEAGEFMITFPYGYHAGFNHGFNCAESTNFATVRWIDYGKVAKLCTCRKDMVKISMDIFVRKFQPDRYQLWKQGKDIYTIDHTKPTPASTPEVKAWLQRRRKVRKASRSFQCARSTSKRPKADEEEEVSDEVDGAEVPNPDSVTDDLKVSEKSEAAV
# Arr AP2 block = inhibitors of beta-arrestin/AP2 binding, primary screen, biochemical, GPCR trafficking, flow cytometry; beta-arrestin 1 C-terminal peptide binding to AP2 beta2-adaptin appendage (human); FITC-arrestin peptide / GST-AP2 beads; AP2 beta2 appendage carries R879A mutation; inhibition, % at 10 µM; hit rate 0.31% among 340,000; AID 504490, 2011;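 active means inhibition above a set limit, near 3 SD of compounds lacking own fluorescence, cut at about 54% in these data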;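 further: plate controls were DMSO wells for no effect and 5 µM unlabelled arrestin peptide for full effect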
#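 Material – GST-tagged AP2 beta2-adaptin appendage (R879A) on 4 µm glutathione beads · Probe or stimulus – fluorescein-tagged arrestin peptide at 50 nM final · Timing – 12 min plus 1 h, RT · Detection – bead flow cytometry, FITC channel · Read-out basis – inhibition as reduced fluorescein signal on beads, percent · Medium – PBS plus Tween 20 (0.05%) and BSA (0.1%)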
# SENP1 FRET inh = human SENP1 catalytic domain inhibitors, primary screen, biochemical, FRET, uHTS; Sentrin-specific protease 1 (Homo sapiens), Q9P0U3; recombinant SENP1 catalytic domain, CyPet-SUMO1-YPet FRET cleavage; inhibition, % at 10 µM; hit rate 0.21% among 360,000;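 active means inhibition at least 30% at 10 µM, raw YFP signal under a set limit, fluorescence ratio 0.5 to 1.5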;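 further: 0% = enzyme with DMSO and 100% = no enzyme wells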
# Target sequence (Q9P0U3 419-644 limits assumed): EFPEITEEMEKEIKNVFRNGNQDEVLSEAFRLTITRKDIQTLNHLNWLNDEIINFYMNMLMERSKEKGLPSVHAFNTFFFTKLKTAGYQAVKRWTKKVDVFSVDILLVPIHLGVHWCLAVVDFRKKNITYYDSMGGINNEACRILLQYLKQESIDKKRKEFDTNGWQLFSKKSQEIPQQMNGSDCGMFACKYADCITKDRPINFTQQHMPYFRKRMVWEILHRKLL
#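 system = hSENP1 catalytic domain, recombinant | reagent = SFCypet-SUMO1-SFYpet substrate at 25 nM | doses = one dose per compound, 10 µM, 0.5% DMSO | incubation = enzyme reaction for 50 min at room temperature, dark | measured by = FRET, CFP and YFP emission | controls = no-enzyme low, enzyme-DMSO high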
# FAS-TE inh = FAS thioesterase domain inhibitors, primary screen, biochemical, fluorescence intensity, uHTS; Fatty acid synthase (Homo sapiens), P49327; recombinant FAS-TE, OMFH fluorogenic substrate, fluorescence endpoint; inhibition, % at 15 µM; hit rate 0.67% among 360,000;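 active means compounds whose normalised, plate-corrected inhibition of enzyme fluorescence in the single-dose primary screen is 50% or more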;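 further: 0% = DMSO with enzyme and 100% = substrate without enzyme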
# Arr AP2 CP1 = inhibitors of arrestin peptide binding to AP2, confirmation, biochemical, cherry pick 1, flow cytometry beads; shares compounds with Arr AP2 block; GST-AP2 beads, FITC arrestin peptide binding; GST-fused beta2-adaptin appendage, R879A mutant; inhibition, % at 10 µM; hit rate 2% among 1,300;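 active means inhibition above a set limit, roughly 3 SD of non-fluorescent compound noise, cut at about 38% in these data; inactive means inhibition at or below that limit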;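 further: loss of bead fluorescence from 50 nM FITC arrestin peptide bound to appendage; 0% = negative control wells and 100% = excess unlabelled arrestin peptide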
# GST GSH counter = GST-fluorescein capture on glutathione beads, confirmation, artefact control for arrestin-AP2 inhibitor project, biochemical, cherry pick 1, flow cytometry; shares compounds with Arr AP2 block; GST-fluorescein binding to GSH beads, fluorescence, counter-screen; inhibition, % at 10 µM; hit rate 2% among 1,300; AID 588338, 2011;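 active means inhibition above 50%, about 3 SD of the inhibition seen with non-fluorescent compounds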;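 further: fluorescein maleimide labelled GST captured on 4 micron glutathione beads; higher means more loss of bead fluorescence from quenching or blocked binding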
# Active calls of the source: *; ? = inconclusive; nt = no result given. An excerpt weighted towards active compounds, which were near 1.1% of everything screened.
SMILES,JMJD2C inh,Arr AP2 block,SENP1 FRET inh,FAS-TE inh,Arr AP2 CP1,GST GSH counter
Cc1cc(/C=C2/NC(=O)N(Cc3ccccc3F)C2=O)c(C)n1-c1ccccn1,12,88*,-24,-6,-7,72*
CCCn1c(=O)c2[nH]cnc2n(-c2ccc(Cl)cc2)c1=O,1,58*,2,-6,11,-9
COc1ccc(Cl)cc1NC(=O)CC(C)=O,10,5,3,-6,3,-8
O=C(COC(=O)c1cc([N+](=O)[O-])ccc1NCCO)c1ccc(Cl)cc1,-2,0,1,46,nt,nt
CCOC(=O)[C@H]1[C@H]2COc3ccccc3[C@@H]2N2C(=O)c3cc(OC)ccc3NC(=O)[C@@]12C,0,2,7,-6,nt,nt
Cc1ccc2nc(C)cc(OCC(=O)O)c2c1,5,-1,0,-7,nt,nt
Cc1ccccc1Oc1ccccc1N,-4,13,3,-6,nt,nt
COc1ccc(NC(=O)/C(=C/c2cccnc2)NC(=O)c2cccs2)cc1,3,66*,0,-12,-8,0
COc1ccccc1NCC(O)Cn1c2ccccc2c2ccccc21 (stereo not given),-1,11,2,36,nt,nt
Cc1ccc(S(=O)(=O)N2CCN(C(=O)CN3C(=O)c4ccc([N+](=O)[O-])cc4C3=O)CC2)c(C)c1,8,-9,4,13,nt,nt
COCC(CN1CCN(C2=NS(=O)(=O)c3ccccc32)CC1)OC(=O)c1ccc(OC)cc1 (stereo not given),16,4,7,0,nt,nt
Cc1nccn1CCOc1ccc(Cl)cc1,-3,8,1,-6,nt,nt
CC(=O)CC(=O)Nc1ccccc1NC(C)=O,-5,20,0,-9,-4,-5
COc1ccc(OCC(=O)Nc2cc3oc4ccccc4c3cc2OC)cc1,-3,28,0,2,1,19
Cc1cccc(NC(=O)CCC(=O)NCCO)c1,-13,4,-1,-9,nt,nt
CS(=O)(=O)N1CCN(C(=O)c2cc(-c3cccnc3)nc3ccc(Br)cc23)CC1,-18,64*,-2,4,-15,-6
Cc1ccc(-c2cc(C(F)F)n3ncc(C(=O)N4CCCc5ccccc54)c3n2)cc1,7,-4,-2,18,-2,-2
C=CCN(C(=O)c1ccc2snnc2c1)c1ccccc1,3,1,2,-4,nt,nt
COc1cc(C)ccc1OCC(=O)Nc1ccc2c(c1)OCO2,2,-6,0,-1,3,-5
CC(=O)Nc1ccc(NC(=O)C(C)OC(=O)c2ccc3[nH]c(C)c(C)c3c2)cc1 (stereo not given),-2,57*,-2,2,-7,-6
Cc1ccn2c(=S)[nH]nc2c1,nt,nt,2,-10,nt,nt
O=C(Nc1ccc2c(c1)OCO2)c1cnn2c(C(F)(F)F)cc(-c3ccco3)nc12,-5,0,2,21,nt,nt
CN(c1ccccc1)S(=O)(=O)c1ccc(C(=O)NNC(=O)c2ccccc2)cc1,nt,-3,3,-2,nt,nt
O=C(Nc1cnccn1)Nc1ccccc1Cl,-2,2,2,-7,nt,nt
O=C(c1ccco1)N1CCN(Cc2cc(=O)c(OCc3ccccc3)co2)CC1,-15,4,1,-13,nt,nt
SMILES,JMJD2C inh,Arr AP2 block,SENP1 FRET inh,FAS-TE inh,Arr AP2 CP1,GST GSH counter
Cc1ccc(C(=O)Nc2sc3c(c2C(=O)O)CCC(C)C3)o1 (stereo not given),11,-5,1,1,nt,nt
CCOc1ccc(/C=N/NC(=O)C(=O)NCc2ccco2)cc1,0,102*,1,-10,7,17
COc1ccc(NC(=S)N2CCCC(c3nc4ccc(C)cc4[nH]3)C2)cc1 (stereo not given),-6,57*,2,-3,-10,-3
COc1cccc(-c2cc(=O)[nH][nH]2)c1,-1,0,-41,-4,nt,nt
COc1ccc(S(=O)(=O)N2CCOCC2)cc1NC(=O)c1cc(=O)[nH]c2ccccc12,0,-2,-1,-3,-15,-2
COc1ccc(CN2C(=O)c3cccnc3C2=O)cc1S(=O)(=O)N1CC(C)Oc2ccccc21 (stereo not given),-14,23,1,9,nt,nt
CN(C)S(=O)(=O)c1ccc(C(=O)N2CCN(S(=O)(=O)c3cccs3)CC2)cc1,-24,-2,0,1,nt,nt
CC(C)(C)c1ccccc1OCC(=O)NCc1ccccc1,7,64*,1,10,4,-8
CCN(Cc1ccccc1)C(=O)c1cc(S(=O)(=O)N2CCOCC2)ccc1N1CCCC1,18,57*,1,2,-11,-2
CC(OC(=O)c1ccncc1)C(=O)Nc1cccc(Cl)c1 (stereo not given),-2,81*,-4,-2,6,-5
CN(C(=O)COC(=O)c1cc(-c2ccccc2Cl)nc2ccccc12)C1CCS(=O)(=O)C1 (stereo not given),-18,5,2,1,nt,nt
O=C(c1ccc2ncsc2c1)N1CCN(c2ccc(O)cc2)CC1,8,65*,1,-7,-9,-12
CN(Cc1cccc(F)c1)C(=O)c1cc(S(=O)(=O)N2CCOCC2)ccc1N1CCCC1,nt,-2,0,3,-4,-4
CCOC(=O)C1=C(SCC)c2cc3c(n2C1=O)CCCC3,-3,-5,0,-5,nt,nt
CC(=NNC(=O)c1cc(C)nc2ccccc12)c1ccc(N2CCOCC2)cc1,-203,-2,2,-6,nt,nt
CC(C)(C)NC(=O)C1Cc2ccccc2CN1C(=O)Nc1ccccc1Cl (stereo not given),0,83*,-1,-6,3,0
COc1ccc(CC(NC(C)=O)C(=O)NC2CCN(c3nc(C)cc(C)c3C#N)CC2)cc1 (stereo not given),8,55*,0,-2,0,-1
Cc1ccc(NC(=O)COC(=O)C2CSC3(C)CCC(=O)N23)c(C)c1 (stereo not given),4,69*,-1,-7,-8,-3
CC(C)Cn1c(N)c(C(=O)COC(=O)c2ccncc2)c(=O)n(C)c1=O,6,-6,0,-1,-7,-4
COc1ccc(NC(=O)CC(C)=O)c(OC)c1,1,-1,4,-4,6,-3
